From PMC11906766 (Scientific Reports, 2025)

Experiments:
hMAO-A = target: T1, hMAO-A (Homo sapiens, UniProt P21397); experiment: hMAO-A inhibition assay; type: biochemical
T1 sequence (P21397 1-527): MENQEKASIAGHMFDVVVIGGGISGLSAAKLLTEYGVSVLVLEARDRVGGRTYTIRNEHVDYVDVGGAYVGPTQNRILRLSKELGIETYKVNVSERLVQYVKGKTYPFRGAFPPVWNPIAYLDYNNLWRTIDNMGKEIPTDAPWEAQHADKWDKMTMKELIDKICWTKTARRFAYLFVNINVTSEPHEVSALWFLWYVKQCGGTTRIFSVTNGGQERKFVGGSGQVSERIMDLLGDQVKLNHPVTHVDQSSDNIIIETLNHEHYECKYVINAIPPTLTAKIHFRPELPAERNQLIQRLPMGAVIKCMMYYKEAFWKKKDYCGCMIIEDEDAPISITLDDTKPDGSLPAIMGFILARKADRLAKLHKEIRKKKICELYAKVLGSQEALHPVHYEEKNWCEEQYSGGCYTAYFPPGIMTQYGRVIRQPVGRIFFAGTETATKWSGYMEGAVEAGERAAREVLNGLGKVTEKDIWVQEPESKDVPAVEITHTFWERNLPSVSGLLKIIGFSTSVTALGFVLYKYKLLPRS

hMAO-B = target: T2, hMAO-B (Homo sapiens, UniProt P27338); experiment: hMAO-B inhibition assay; type: biochemical; conditions: for inhibition at 1 µM: read-out: hMAO-B Inhibition (%), at 1 µM
T2 sequence (P27338 1-520): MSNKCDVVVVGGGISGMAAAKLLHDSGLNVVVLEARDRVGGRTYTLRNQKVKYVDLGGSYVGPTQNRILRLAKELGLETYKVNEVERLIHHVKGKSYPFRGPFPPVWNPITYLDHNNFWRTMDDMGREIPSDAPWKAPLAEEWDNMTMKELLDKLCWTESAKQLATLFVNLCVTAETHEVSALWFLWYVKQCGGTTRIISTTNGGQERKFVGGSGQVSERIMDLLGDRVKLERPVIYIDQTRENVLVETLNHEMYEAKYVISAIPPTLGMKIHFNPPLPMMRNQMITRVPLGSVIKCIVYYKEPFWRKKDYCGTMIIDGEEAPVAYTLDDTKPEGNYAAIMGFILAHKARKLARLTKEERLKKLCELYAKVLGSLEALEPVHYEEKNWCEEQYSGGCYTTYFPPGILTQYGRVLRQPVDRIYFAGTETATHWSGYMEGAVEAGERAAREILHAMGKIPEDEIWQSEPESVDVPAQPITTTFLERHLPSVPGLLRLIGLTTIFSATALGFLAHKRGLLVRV

LPS-stimulated BV2 cells = experiment: NO, TNF-α and IL-1β production in LPS-stimulated BV2 microglial cells; type: cell-based; conditions: LPS 100 ng/mL, 24 h
Outline: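 BV2 microglia were grown 48 h at 37 °C, then pre-treated with test compound for 6 h at 37 °C under 5% CO2, with 0.5% DMSO as vehicle. Medium was replaced by DMEM containing LPS 100 ng/mL (final) for 24 h at 37 °C. NO in the medium was measured with a nitric oxide assay kit; TNF-α and IL-1β by ELISA. Data are mean ± SD of ≥3 independent experiments, compared by Student's t-test.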

Question: `O=C(C=Cc1ccccc1)c1ccccc1` [Compound 1, 1,3-diphenyl-2-propen-1-one, reference compound] was tested. Which IC50 (hMAO-A) did it give?
Answer: The IC50 was over 40 µM.

Question: What does the source list for `O=C(/C=C/c1ccccc1)c1cccs1` [Compound 2, (E)−3-phenyl-1-(thiophen-2-yl)prop-2-en-1-one]?
Answer: IC50 (hMAO-B): 10.6 ± 1.4 µM; Selectivity Index (SI) (hMAO-B; SI = IC50 (hMAO-A) / IC50 (hMAO-B)): > 3; inhibition at 1 µM (hMAO-B): 23.8%; IC50 (hMAO-A): > 40 µM

Question: Which results are given for `O=C(/C=C/c1ccc2ccccc2c1)c1cccs1` [Compound 8, (E)−3-(naphthalen-2-yl)−1-(thiophen-2-yl)prop-2-en-1-one]?
Answer: inhibition at 1 µM (hMAO-B): 27%; IC50 (hMAO-A): > 40 µM

Question: How did the inhibition at 1 µM (hMAO-B) turn out when `COc1ccc(/C=C/C(=O)c2cccs2)cc1` [Compound 9, (E)−3-(4-methoxyphenyl)−1-(thiophen-2-yl)prop-2-en-1-one] was run?
Answer: Its inhibition at 1 µM is 51.7%.

Question: What about the IC50 (hMAO-A) of the same molecule?
Answer: The IC50 was over 40 µM.

Question: Which results are given for `COc1ccc(/C=C/C(=O)c2cccs2)cc1OC` [Compound 10, (E)−3-(3,4-dimethoxyphenyl)−1-(thiophen-2-yl)prop-2-en-1-one]?
Answer: inhibition at 1 µM (hMAO-B): < 5%; IC50 (hMAO-A): > 40 µM

Question: How did the inhibition at 1 µM (hMAO-B) turn out when `COc1ccc(/C=C/C(=O)c2cccs2)cc1O` [Compound 11, (E)−3-(3-hydroxy-4-methoxyphenyl)−1-(thiophen-2-yl)prop-2-en-1-one] was run?
Answer: Its inhibition at 1 µM is 16.6%.

Question: What about the IC50 (hMAO-A) of the same molecule?
Answer: The IC50 was over 40 µM.

Question: What does the source list for `COc1ccc(/C=C/C(=O)c2ccc(Cl)s2)cc1OC` [Compound 16, (E)−1-(5-chlorothiophen-2-yl)−3-(3,4-dimethoxyphenyl)prop-2-en-1-one]?
Answer: inhibition at 1 µM (hMAO-B): 14.5%; IC50 (hMAO-A): > 40 µM

Question: With `COc1ccc(/C=C/C(=O)c2ccc(Br)s2)cc1OC` [Compound 18, (E)−1-(5-bromothiophen-2-yl)−3-(3,4-dimethoxyphenyl)prop-2-en-1-one] as the molecule, how does the inhibition at 1 µM (hMAO-B) read?
Answer: The inhibition at 1 µM was 12.3%.

Question: What about the IC50 (hMAO-A) of the same molecule?
Answer: The IC50 was over 40 µM.

Question: For `COc1ccc(/C=C/C(=O)c2ccc(C)s2)cc1O` [Compound 19, (E)−3-(3-hydroxy-4-methoxyphenyl)−1-(5-methylthiophen-2-yl)prop-2-en-1-one], which inhibition at 1 µM (hMAO-B) is on record?
Answer: Its inhibition at 1 µM is 28.2%.

Question: What about the IC50 (hMAO-A) of the same molecule?
Answer: Its IC50 is over 40 µM.

Question: How did the inhibition at 1 µM (hMAO-B) turn out when `COc1ccc(/C=C/C(=O)c2ccco2)cc1O` [Compound 20, (E)−1-(furan-2-yl)−3-(3-hydroxy-4-methoxyphenyl)prop-2-en-1-one] was run?
Answer: The inhibition at 1 µM was under 5%.

Question: And the IC50 (hMAO-A)?
Answer: The IC50 was over 40 µM.

Question: Which results are given for `COc1ccc(/C=C/C(=O)c2ccc(C)o2)cc1O` [Compound 21, (E)−3-(3-hydroxy-4-methoxyphenyl)−1-(5-methylfuran-2-yl)prop-2-en-1-one]?
Answer: inhibition at 1 µM (hMAO-B): < 5%; IC50 (hMAO-A): > 40 µM

Question: For `COc1ccc(/C=C/C(=O)c2ccc[nH]2)cc1O` [Compound 22, (E)−3-(3-hydroxy-4-methoxyphenyl)−1-(1H-pyrrol-2-yl)prop-2-en-1-one], which inhibition at 1 µM (hMAO-B) is on record?
Answer: Its inhibition at 1 µM is under 5%.

Question: And the IC50 (hMAO-A)?
Answer: Its IC50 is over 40 µM.

Question: lipopolysaccharide [LPS] was tested. Which “level of IL-1β compared to the control group” value (LPS-stimulated BV2 cells) did it give?
Answer: Its value is 30.4 fold.

Question: And the “level of NO compared to the control group” value (LPS-stimulated BV2 cells)?
Answer: The value was 11.4 fold.

Question: And the “level of TNF-α compared to the control group” value (LPS-stimulated BV2 cells)?
Answer: The value was 26.3 fold.
